Assay results as given in ChEMBL document CHEMBL4371031, “In Vitro Antiviral Activity of New Oxazoline Derivatives as Potent Poliovirus Inhibitors” (J Med Chem, 2019).
Calls of active or inactive are those of the source. The rule behind the calls is not given here.

Columns and labels:
Format in all cases: functional, organism-based
Poliovirus 1 [1] = assay: Antiviral activity against Poliovirus Sabin 1 infected in human HeLa cells assessed as reduction in virus-induced cytopathic effect after 72 hrs by crystal violet staining-based assay; details: Enterovirus C
Procedure, shortened: (§1)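 HeLa cells grown in MEM-10% FBS, seeded at 2x10^5 cells/mL in MEM-2% FBS and preincubated 24 h at 37°C, 5% CO2. Compound and virus were cross-titrated […] compound in 0.5 log10 steps (7-point curves), with duplicate wells and three replicate tests per virus. After 72 h at 37°C, cells were crystal violet stained and read at 590 nm. EC50 came from a four-parameter fit; if all virus dilutions gave >80% monolayer destruction, the value was […].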

Poliovirus 2 [2] = assay: Antiviral activity against Poliovirus Sabin 2 infected in human HeLa cells assessed as reduction in virus-induced cytopathic effect after 72 hrs by crystal violet staining-based assay; details: Enterovirus C; procedure, shortened: as §1
Poliovirus 1 [3] = assay: Antiviral activity against Human poliovirus 1 10689 infected in human HeLa cells assessed as reduction in virus-induced cytopathic effect after 72 hrs by crystal violet staining-based assay; details: Enterovirus C, 10689, HeLa; procedure, shortened: as §1
Poliovirus 1 [4] = assay: Antiviral activity against Human poliovirus 1 10691 infected in human HeLa cells assessed as reduction in virus-induced cytopathic effect after 72 hrs by crystal violet staining-based assay; details: Enterovirus C, 10691, HeLa; procedure, shortened: as §1
Poliovirus 1 [5] = assay: Antiviral activity against Human poliovirus 1 10692 infected in human HeLa cells assessed as reduction in virus-induced cytopathic effect after 72 hrs by crystal violet staining-based assay; details: Enterovirus C, 10692, HeLa; procedure, shortened: as §1
Poliovirus 1 [6] = assay: Antiviral activity against Human poliovirus 1 10694 infected in human HeLa cells assessed as reduction in virus-induced cytopathic effect after 72 hrs by crystal violet staining-based assay; details: Enterovirus C, 10694, HeLa; procedure, shortened: as §1
Poliovirus 1 [7] = assay: Antiviral activity against Human poliovirus 1 10695 infected in human HeLa cells assessed as reduction in virus-induced cytopathic effect after 72 hrs by crystal violet staining-based assay; details: Enterovirus C, 10695, HeLa; procedure, shortened: as §1
Poliovirus 1 [8] = assay: Antiviral activity against Human poliovirus 1 10225 infected in human HeLa cells assessed as reduction in virus-induced cytopathic effect after 72 hrs by crystal violet staining-based assay; details: Enterovirus C, 10225, HeLa; procedure, shortened: as §1
Poliovirus 1 [9] = assay: Antiviral activity against Human poliovirus 1 10237 infected in human HeLa cells assessed as reduction in virus-induced cytopathic effect after 72 hrs by crystal violet staining-based assay; details: Enterovirus C, 10237, HeLa; procedure, shortened: as §1
Poliovirus 1 [10] = assay: Antiviral activity against Human poliovirus 1 10238 infected in human HeLa cells assessed as reduction in virus-induced cytopathic effect after 72 hrs by crystal violet staining-based assay; details: Enterovirus C, 10238, HeLa; procedure, shortened: as §1
Poliovirus 1 [11] = assay: Antiviral activity against Human poliovirus 1 10241 infected in human HeLa cells assessed as reduction in virus-induced cytopathic effect after 72 hrs by crystal violet staining-based assay; details: Enterovirus C, 10241, HeLa; procedure, shortened: as §1
Poliovirus 1 [12] = assay: Antiviral activity against Human poliovirus 1 10242 infected in human HeLa cells assessed as reduction in virus-induced cytopathic effect after 72 hrs by crystal violet staining-based assay; details: Enterovirus C, 10242, HeLa; procedure, shortened: as §1
Poliovirus 2 [13] = assay: Antiviral activity against Human poliovirus 2 10219 infected in human HeLa cells assessed as reduction in virus-induced cytopathic effect after 72 hrs by crystal violet staining-based assay; details: Enterovirus C, 10219, HeLa; procedure, shortened: as §1
Poliovirus 2 [14] = assay: Antiviral activity against Human poliovirus 2 10220 infected in human HeLa cells assessed as reduction in virus-induced cytopathic effect after 72 hrs by crystal violet staining-based assay; details: Enterovirus C, 10220, HeLa; procedure, shortened: as §1
Poliovirus 2 [15] = assay: Antiviral activity against Human poliovirus 2 10226 infected in human HeLa cells assessed as reduction in virus-induced cytopathic effect after 72 hrs by crystal violet staining-based assay; details: Enterovirus C, 10226, HeLa; procedure, shortened: as §1
Poliovirus 2 [16] = assay: Antiviral activity against Human poliovirus 2 10227 infected in human HeLa cells assessed as reduction in virus-induced cytopathic effect after 72 hrs by crystal violet staining-based assay; details: Enterovirus C, 10227, HeLa; procedure, shortened: as §1
Poliovirus 2 [17] = assay: Antiviral activity against Human poliovirus 2 10229 infected in human HeLa cells assessed as reduction in virus-induced cytopathic effect after 72 hrs by crystal violet staining-based assay; details: Enterovirus C, 10229, HeLa; procedure, shortened: as §1
Poliovirus 2 [18] = assay: Antiviral activity against Human poliovirus 2 10230 infected in human HeLa cells assessed as reduction in virus-induced cytopathic effect after 72 hrs by crystal violet staining-based assay; details: Enterovirus C, 10230, HeLa; procedure, shortened: as §1
Poliovirus 2 [19] = assay: Antiviral activity against Human poliovirus 2 10234 infected in human HeLa cells assessed as reduction in virus-induced cytopathic effect after 72 hrs by crystal violet staining-based assay; details: Enterovirus C, 10234, HeLa; procedure, shortened: as §1
Poliovirus 2 [20] = assay: Antiviral activity against Human poliovirus 2 MEF-1 infected in human HeLa cells assessed as reduction in virus-induced cytopathic effect after 72 hrs by crystal violet staining-based assay; details: Enterovirus C, MEF-1, HeLa; procedure, shortened: as §1
Poliovirus 3 = assay: Antiviral activity against Human poliovirus 3 Sabin 3 infected in human HeLa cells assessed as reduction in virus-induced cytopathic effect after 72 hrs by crystal violet staining-based assay; details: Enterovirus C, Sabin 3, HeLa; procedure, shortened: as §1
Poliovirus 2 [21] = assay: Antiviral activity against Poliovirus Sabin 2 infected in human HeLa cells assessed as reduction in virus-induced cytopathic effect at 1 uM treated 1 hr post infection and measured after 12 hrs by luminescence based assay
Procedure, shortened: (§2)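 HeLa monolayers were infected with Sabin 2 at 100 CCID50 for 1 h at 37°C, then washed 3x. Drug was added at 0, 1, 2, 4, 6 or 8 h post-infection and left in place. At 12 h, virus was freeze-thawed 3x and titrated in 0.5 log10 dilutions (16 replicates) on HeLa cells for 5 days. CPE was read by ATP luminescence, titre calculated as CCID50 (Kärber); mean of three independent experiments.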

Poliovirus 2 [22] = assay: Antiviral activity against Poliovirus Sabin 2 infected in human HeLa cells assessed as reduction in virus-induced cytopathic effect at 1 uM treated 6 hrs post infection and measured after 12 hrs by luminescence based assay; procedure, shortened: as §2
Poliovirus 2 [23] = assay: Antiviral activity against Poliovirus Sabin 2 infected in human HeLa cells assessed as reduction in virus-induced cytopathic effect at 1 uM treated 0 to 8 hrs post infection and measured after 12 hrs by luminescence based assay; procedure, shortened: as §2

| Compound | EC50 (Poliovirus 1 [1]) [nM] | EC50 (Poliovirus 2 [2]) [nM] | EC50 (Poliovirus 1 [3]) [nM] | EC50 (Poliovirus 1 [4]) [nM] | EC50 (Poliovirus 1 [5]) [nM] | EC50 (Poliovirus 1 [6]) [nM] | EC50 (Poliovirus 1 [7]) [nM] | EC50 (Poliovirus 1 [8]) [nM] | EC50 (Poliovirus 1 [9]) [nM] | EC50 (Poliovirus 1 [10]) [nM] | EC50 (Poliovirus 1 [11]) [nM] | EC50 (Poliovirus 1 [12]) [nM] | EC50 (Poliovirus 2 [13]) [nM] | EC50 (Poliovirus 2 [14]) [nM] | EC50 (Poliovirus 2 [15]) [nM] | EC50 (Poliovirus 2 [16]) [nM] | EC50 (Poliovirus 2 [17]) [nM] | EC50 (Poliovirus 2 [18]) [nM] | EC50 (Poliovirus 2 [19]) [nM] | EC50 (Poliovirus 2 [20]) [nM] | also measured |
| --- | --- | --- | --- | --- | --- | --- | --- | --- | --- | --- | --- | --- | --- | --- | --- | --- | --- | --- | --- | --- | --- |
| Cc1ccc(C(=O)CCCCOc2ccc(C3=NCCO3)cc2)s1 | 90800 | 187 | 60 | 67500 | > 100000 | 7220 | 8410 | 35700 | 5750 | 2100 | 3170 | 37900 | 30 | 40 | > 100000 | 30 | 550 | 100 | 30 | > 100000 | EC50 (Poliovirus 3): 320 nM; Activity (Poliovirus 2 [21]): inactive; Activity (Poliovirus 2 [22]): inactive |
| Cc1ccc(C(=O)CCC/C=C/c2ccc(C3=NCCO3)cc2)s1 | 338 | 27 | 34 | 980 | 780 | 2300 | 580 | 810 | 280 | 190 | 370 | 20 | 30 | 20 | 20 | 40 | 510 | 30 | 20 | 30 | EC50 (Poliovirus 3): 50 nM; Activity (Poliovirus 2 [23]): Active |
| Cc1ccc(C(=O)CCCCSc2ccc(C3=NCCO3)cc2)s1 | 118 | 137 | 2030 | 560 | > 10000 | 6230 | 7430 | > 10000 | 6470 | 7470 | 8070 | 8200 | 1200 | 1000 | 130 | 4330 | 2770 | 5330 | 2470 | 1260 | EC50 (Poliovirus 3): 330 nM; Activity (Poliovirus 2 [21]): inactive; Activity (Poliovirus 2 [22]): Active |
